Measured values from different studies.
JAK2 JH1: Tyrosine-protein kinase JAK2, JH1 (JAK2, Homo sapiens, UniProt O60674)
JAK2: Tyrosine-protein kinase JAK2 (JAK2, Homo sapiens, UniProt O60674)

Compound	target	assay	setting	measurement	result
C1=C/COCc2cc(ccc2OCCN2CCCC2)Nc2nccc(n2)-c2cccc(c2)COC/1	JAK2 JH1	cell-free assay	0.1 µM	remaining signal	6.8%
C=CC(=O)N1CCC([C@@H]2CCNc3c(C(N)=O)c(-c4ccc(Oc5ccccc5)cc4)nn32)CC1	JAK2 JH1	enzyme activity, inhibitor	1 µM	inhibition	12%
CC(C)S(=O)(=O)c1ccc2nccc(Nc3ccc4sc(C5CCCC5)nc4c3)c2c1	JAK2	enzyme activity, inhibitor	1 µM	activity vs control	98%
CO[C@@H]1[C@H](N(C)C(=O)c2ccccc2)C[C@H]2O[C@]1(C)n1c3ccccc3c3c4c(c5c6ccccc6n2c5c31)C(=O)NC4	JAK2 JH1	enzyme activity, inhibitor	1 µM	inhibition	100%
C[C@H]1CC[C@H](n2c3cnccc3c3cnc(Nc4ccc5c(n4)CCN(C(=O)CO)C5)nc32)CC1	JAK2 JH1	cell-free assay, competition with immobilised ligand	1 µM	remaining binding	50%
CCCCC(=O)Nc1ccc(-c2ccc3ncn(CCC)c(=O)c3c2)cn1	JAK2 JH1	binding, competition with immobilised ligand	0.5 µM	remaining binding	100%
CN1CCN(C(=O)c2ccc(NC(=O)Nc3ccc(N(C)c4ccnc(Nc5ccc(CS(C)(=O)=O)cc5)n4)cc3)cc2)CC1	JAK2 JH1	cell-free assay, competition with immobilised ligand	1 µM	remaining binding	4.7%
C#Cc1cc(-c2cc(Nc3nc(N[C@@H](C)c4ccc(F)cn4)ncc3Cl)n[nH]2)ccc1C=O	JAK2	enzyme activity, inhibitor	0.2 µM	inhibition	99.7%
COc1ccc2oc(-c3ccc4nc(N)oc4c3)c/c(=N\c3ccccc3NC(=O)CCN)c2c1	JAK2	binding	1 µM	remaining binding	96%
N#Cc1ccc(NC(=O)Nc2ccccc2)cc1	JAK2 JH1	cell-free assay, competition with immobilised ligand	25 µM	remaining binding	86%
